From publication PMC7135742 (Nature biomedical engineering, 2020)
Values belong to the compound of their own block, whether it stands above or below them.

What was measured:
LS301 = assay: MST of LS301 with whole-cell lysate; settings: reference: lysate of insulin-stimulated 4T1 cells; sites Y23
pANXA2 in 4T1 cells = assay: Western blot of pANXA2 levels after insulin / PP2 treatment; type: cell-based, murine; settings: 100 nM insulin 4 h, PP2 co-administration
Summary of the method: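 4T1 murine breast cancer cells serum-starved overnight, then treated with 100 nM insulin for 4 h or with PP2, following the same protocol as the insulin imaging study. Cells lysed by ultrasonic homogenisation in RIPA buffer (10 mM Tris-HCl, pH 8.0), and lysates resolved by SDS-PAGE and immunoblotted for pANXA2.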

tumours = settings: cited from earlier work
[1] = target: LS301 (cypate-cyclic(DCys-Gly-Arg-Asp-Ser-Pro-Cys)-Lys-OH); assay: MST
[2] = system: A549, MDA-MB-231, and 4T1; assay: Cellular uptake by fluorescence microscopy, solid cancer cell lines; type: cell-based; settings: 1 μM cypate, all cells
Summary of the method: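 Cells were grown in medium with 10% FBS and penicillin/streptomycin (37°C, 5% CO2), then seeded overnight on 8-chamber slides. Compound stock was made in 20% DMSO in PBS (pH 7.4) and diluted into medium to 1 µM final, then incubated at 37°C for several time points. SYTO 13 nuclear stain was added for 45 min at 37°C before epifluorescence or confocal imaging.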

4T1 luc/GFP cells = assay: In vitro blocking study of LS301 uptake; type: cell-based, murine; settings: 24 h, LS301 1 µM, blocking agent 50 µM

Chain of ANXA2 (endogenous, 4T1 cells) (P07356 whole entry, looked up, change not shown): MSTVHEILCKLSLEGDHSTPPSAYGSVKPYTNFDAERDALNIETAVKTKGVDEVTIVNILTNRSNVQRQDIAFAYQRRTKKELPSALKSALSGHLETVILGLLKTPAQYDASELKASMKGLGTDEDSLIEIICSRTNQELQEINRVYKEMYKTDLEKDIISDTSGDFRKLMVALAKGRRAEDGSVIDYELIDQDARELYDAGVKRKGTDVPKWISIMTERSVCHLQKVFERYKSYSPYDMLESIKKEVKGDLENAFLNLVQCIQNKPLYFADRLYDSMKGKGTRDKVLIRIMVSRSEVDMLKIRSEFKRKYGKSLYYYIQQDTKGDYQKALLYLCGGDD

- KD (LS301): weaker; reference 0.017 ± 0.004 nM
Compound: ANXA2 (endogenous, 4T1 cells) (from UniProt P07356) lysate of PP2-treated 4T1 cells

Compound: insulin: stimulates tyrosine-23 phosphorylation of ANXA2
- effect on pANXA2 levels in 4T1 cells (pANXA2 in 4T1 cells): increased levels of pANXA2 relative to unstimulated cells

Compound: Cypate-GRDSPK
- retention of Cypate-GRDSPK in tumours (tumours): the retention was transient

Compound: Purified ANXA2 protein (Annexin A2) (from UniProt P07355 1-339) (natural protein)
- Kd [1]: 0.389 nM

Compound: Purified pANXA2 protein (Annexin A2 phosphorylated at tyrosine 23) (from UniProt P07355 1-339) (natural protein)
- Kd [1]: 0.075 nM

Compound: CC1(C)C(/C=C/C=C/C=C/C=C2/N(CCC(=O)O)c3ccc4ccccc4c3C2(C)C)=[N+](CCC(=O)[O-])c2ccc3ccccc3c21 [cypate]
- cellular retention of cypate alone [2]: only transient retention in all cells

Compound: CC(C)(C)n1nc(-c2ccc(Cl)cc2)c2c(N)ncnc21 [PP2]
- effect on pANXA2 levels in 4T1 cells (pANXA2 in 4T1 cells): this effect was suppressed

Compound: LCKLSL
- blocking of LS301 binding and internalization in cells (4T1 luc/GFP cells): inhibited the binding and internalization of LS301 in cells
